# Data published in ChEMBL document CHEMBL1131139, “Synthesis and antibacterial activity of ketolides (6-O-methyl-3-oxoerythromycin derivatives): a new class of antibacterials highly potent against macrolide-resistant and -susceptible respiratory pathogens” (1998).
# What was measured:
# Type in all cases: functional
# Escherichia coli = assay: In vitro inhibitory activity against Escherichia coli (250 UC5)
# Method in brief: (§1)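 Two-fold agar dilution on Mueller-Hinton agar (pH 7.4). Inoculum from overnight plate cultures suspended in Mueller-Hinton broth, adjusted to 10^9 CFU/mL, diluted 1:200 and spotted by multipoint inoculator at about 10^4 CFU/spot. Plates incubated 37 °C for 20 h. MIC taken as lowest concentration with no visible growth.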
# Haemophilus influenzae [1] = assay: In vitro inhibitory activity against Haemophilus influenzae (351CB12); method in brief: as §1
# Haemophilus influenzae [2] = assay: In vitro inhibitory activity against Haemophilus influenzae (351HT3); method in brief: as §1
# [3] = tested on: Staphylococcus epidermidis; assay: In vitro inhibitory activity against Staphylococcus epidermidis (EryRi 012GO11i); method in brief: as §1
# Staphylococcus aureus [4] = assay: In vitro inhibitory activity against Staphylococcus aureus (011UC4); method in brief: as §1
# Staphylococcus aureus [5] = assay: In vitro inhibitory activity against Staphylococcus aureus (EryRi 011GO25i); method in brief: as §1
# Streptococcus pneumoniae [6] = assay: In vitro inhibitory activity against Streptococcus pneumoniae (032UC1); method in brief: as §1
# Streptococcus pneumoniae [7] = assay: In vitro inhibitory activity against Streptococcus pneumoniae (EryRc 030SJ1); method in brief: as §1
# Streptococcus pneumoniae [8] = assay: In vitro inhibitory activity against Streptococcus pneumoniae (EryRi 030SJ5i); method in brief: as §1
# Streptococcus pyogenes = assay: In vitro inhibitory activity against Streptococcus pyogenes (02A1UC1); method in brief: as §1
# Staphylococcus aureus [9] = assay: In vitro inhibitory activity against Staphylococcus aureus (EryRc 011CB20); method in brief: as §1
MIC (Escherichia coli) [µg/mL],MIC (Haemophilus influenzae [1]) [µg/mL],MIC (Haemophilus influenzae [2]) [µg/mL],MIC [3] [µg/mL],MIC (Staphylococcus aureus [4]) [µg/mL],MIC (Staphylococcus aureus [5]) [µg/mL],MIC (Streptococcus pneumoniae [6]) [µg/mL],MIC (Streptococcus pneumoniae [7]) [µg/mL],MIC (Streptococcus pneumoniae [8]) [µg/mL],MIC (Streptococcus pyogenes) [µg/mL],MIC (Staphylococcus aureus [9]) [µg/mL],SMILES
40,20,40,1.2,0.6,5,0.15,40,10,0.15,40,CC[C@H]1OC(=O)[C@H](C)C(=O)[C@H](C)[C@@H](O[C@@H]2O[C@H](C)C[C@H](N(C)C)[C@H]2O)[C@](C)(OC)C[C@@H](C)/C(=N\OCCNCCN(C)C)[C@H](C)[C@@H](O)[C@]1(C)O
40,5,5,10,0.6,0.6,0.02,5,2.5,0.04,40,CC[C@H]1OC(=O)[C@H](C)C(=O)[C@H](C)[C@@H](O[C@@H]2O[C@H](C)C[C@H](N(C)C)[C@H]2O)[C@](C)(OC)C[C@@H](C)C(=O)[C@H](C)[C@H]2NC(=O)O[C@@]21C
40,5,5,0.3,0.3,0.6,0.02,40,40,0.08,40,CC[C@H]1OC(=O)[C@H](C)C(=O)[C@H](C)[C@@H](O[C@@H]2O[C@H](C)C[C@H](N(C)C)[C@H]2O)[C@](C)(OC)C[C@@H](C)C2=NCCN3C(=O)O[C@@]1(C)[C@H]3[C@H]2C
